Data: ChEMBL document CHEMBL1129651, “3-Phenyl-substituted imidazo[1,5-alpha]quinoxalin-4-ones and imidazo[1,5-alpha]quinoxaline ureas that have high affinity at the GABAA/benzodiazepine receptor complex” (J Med Chem, 1996)

Legend:
[1] = biological target: GABA-A receptor; anion channel; assay: Binding affinity against benzodiazepine receptor (BzR) in rat cortical membranes determined by competition experiments with radiolabeled [3H]flunitrazepam (Fnz); type: cell membranes
[2] = species on record: Mus musculus; assay: Acute electroshock physical dependence activity (drug MA50/V122 MA50); type: functional
Outline: (§1)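 Male CF-1 mice, 10/group, dosed sc twice daily for 3 days (0800, then 2 times that dose at 1600). Flumazenil 2.5 mg/kg iv in 5% aqueous N,N-dimethylacetamide given 24 h after the last dose. 5 min later electroshock seizure threshold estimated by up-down method (0.05 log steps; transpinnal 0.6 ms pulses, 100 Hz, 0.2 s). Comparison is against a saline-treated, flumazenil-injected control group.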

[3] = species on record: Mus musculus; assay: Compound was tested for ethanol potentiation expressed as the loss of traction response (muscle relaxation); type: functional
Outline: (§2)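 Male CF-1 mice given 50% aqueous ethanol orally (7.5 mL/kg) plus test compound sc in 0.25% aqueous methyl cellulose (10 mL/kg). Tested 30 min later. Traction: hindlimb placed on wire within 10 s when suspended by forepaws. Righting: rolls onto feet within 10 s when released on its back. Six mice per dose; ED50s determined.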

[4] = species on record: Mus musculus; assay: Antagonism of benzodiazepine traction in mice; type: functional
Outline: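 Male CF-1 mice given triazolam 1 mg/kg ip together with test compound ip, starting at 100 mg/kg, in 0.25% aqueous methyl cellulose. Dose-response run on 0.5 log scale. Loss of traction scored 15 min later. Absence of the expected loss marks antagonism. ED50 taken from lower doses.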

[5] = species on record: Mus musculus; assay: Compound was tested for ethanol potentiation expressed as loss of righting reflex (anesthesia); type: functional; outline: as §2
[6] = biological target: GABA-A receptor; anion channel (Rattus norvegicus) (UniProt O09028+P15431+P18506+P18508+P19969+P20236+P23574+P23576+P28471+P28473+P30191+P62813+P63079+P63138+Q91ZM7+Q9ES14)
[7] = tested on: Rattus norvegicus; assay: Ability to antagonize metrazole-induced seizures (clonic and tonic) in rats after intraperitoneal injection; conditions: ip
[8] = biological target: GABA A receptor alpha-3/beta-2/gamma-2 (Rattus norvegicus) (UniProt P18508+P20236+P63138); assay: In vitro efficacy as change in chloride current against GABA-A alpha-3-beta-2-gamma-2 subunit expression; type: functional
[9] = species on record: Mus musculus; assay: Compound was tested for Acute electroshock physical dependence activity (drug MA50/V122 MA50); No significant activity; type: functional; outline: as §1

SMILES | Ki [1] [nM] | Activity [2] | ED50 [3] [mg/kg] | ED50 [4] [mg/kg] | ED50 [5] [mg/kg] | TBPS shift [6] | ED50 [7] [mg/kg] | Cl - current change [8] | Activity [9]
O=C(N1CCOCC1)N1Cc2c(-c3ccc(F)cc3)ncn2-c2ccc(F)cc21 | 2.16 | 0.7 | 5 | > 30 | 17 | 0.7 | 0.14 |  | 
COc1ccc(-c2ncn3c2c(=O)n(C(C)C)c2cc(F)ccc23)cc1 | 81.5 |  |  |  |  | 0.97 | > 50 |  | 
CC(C)n1c(=O)c2c(-c3ccccc3)ncn2c2ccc(F)cc21 | 39.6 |  |  |  |  | 0.77 | > 50 |  | 
O=C(N1CCCC1)N1Cc2c(-c3ccccc3)ncn2-c2ccccc21 |  |  |  |  |  | 0.69 |  |  | 
CC(C)(C)NC(=O)N1Cc2c(-c3ccc(F)cc3)ncn2-c2ccccc21 | 283 |  |  |  |  | 1.02 | > 50 |  | 
O=C(N1CCOCC1)N1Cc2c(-c3ccc(F)cc3)ncn2-c2ccccc21 | 1.61 | 0.67 |  |  |  | 0.54 | 0.3 |  | 
CC(C)n1c(=O)c2c(-c3cccc(F)c3)ncn2c2ccccc21 | 480 |  |  |  |  | 0.31 | > 50 |  | 
CC(C)n1c(=O)c2c(-c3ccc(C(F)(F)F)cc3)ncn2c2ccccc21 | > 10000 |  |  |  |  | 0.36 |  | 0.36 | 
CC(C)n1c(=O)c2c(-c3ccc(Cl)cc3)ncn2c2ccccc21 |  |  |  |  |  | 0.74 | > 50 |  | 
O=C(c1ccc(F)cc1)N1Cc2c(-c3ccc(F)cc3)ncn2-c2ccccc21 | 20.5 |  |  |  |  | 0.82 | 29.7 |  | 
CC(C)n1c(=O)c2c(-c3ccc(F)cc3)ncn2c2cccc(Cl)c21 | 14.6 |  |  |  |  | 2.04 | 0.9 | 3.4 | 
COc1ccc(-c2ncn3c2c(=O)n(C(C)C)c2c(Cl)cccc23)cc1 | 27.9 |  | > 30 | > 30 | > 30 | 1.04 | 1.3 | 1 | 0.91
CCNC(=O)N1Cc2c(-c3ccc(F)cc3)ncn2-c2ccccc21 | 48.6 |  |  |  |  | 0.42 | > 50 |  | 
CC1CN(C(=O)N2Cc3c(-c4ccc(F)cc4)ncn3-c3cccc(Cl)c32)CC(C)N1 (centres undefined) | 33.4 |  |  | > 30 |  | 0.31 | 1.8 |  | 
CN(C)C(=O)N1Cc2c(-c3ccccc3)ncn2-c2ccccc21 | 3.41 |  |  |  |  | 0.4 |  |  | 
Cc1ccc(-c2ncn3c2c(=O)n(C(C)C)c2ccccc23)cc1 | 174 |  |  |  |  | 1.09 | > 50 |  | 
CC(C)n1c(=O)c2c(-c3noc(C4CC4)n3)ncn2c2ccccc21 [PANADIPLON] |  |  | 6.6 | 1.7 | > 30 |  | 1.6 |  | 0.95
COc1ccc(-c2ncn3c2CN(C(=O)N2CC(C)NC(C)C2)c2ccccc2-3)cc1 (centres undefined) | 1.39 | 0.47 |  | > 30 |  | 0.31 | 0.8 |  | 
Cc1ccc(-c2ncn3c2CN(C(=O)N(C)C)c2ccccc2-3)cc1 | 11.1 | 0.87 |  |  |  |  | 4.4 |  | 
CN(C)C(=O)N1c2ccccc2-n2cnc(-c3ccccc3)c2C1(C)C | 478 |  |  |  |  | 0.45 |  |  | 
CC1CN(C(=O)N2Cc3c(-c4ccc(F)cc4)ncn3-c3ccc(F)cc32)CC(C)N1C (centres undefined) |  | 0.59 |  |  |  | 0.64 | 1.3 |  | 
CC1CN(C(=O)N2Cc3c(-c4ccc(F)cc4)ncn3-c3ccccc32)CC(C)N1C (centres undefined) | 13.2 | 0.8 |  | > 30 |  | 0.31 | 13 |  | 
CN(C)C(=O)N1Cc2c(-c3ccc(F)cc3)ncn2-c2ccccc21 | 2.96 | 0.87 | 11 | 4.9 | > 30 | 0.53 | 4.4 |  | 
CC(C)OC(=O)N1Cc2c(-c3ccc(F)cc3)ncn2-c2ccccc21 | 50.8 | 0.83 | > 30 | > 30 | > 30 | 0.93 | 6.3 |  | 
O=C(N1CCCC1)N1Cc2c(-c3ccc(F)cc3)ncn2-c2ccccc21 | 0.97 | 0.88 | 0.34 | > 30 | > 30 | 0.64 | 14.8 |  | 
COc1ccccc1-c1ncn2c1c(=O)n(C(C)C)c1ccccc12 | > 10000 |  |  |  |  |  |  |  | 

SMILES | Ki [1] [nM] | Activity [2] | ED50 [3] [mg/kg] | ED50 [4] [mg/kg] | ED50 [5] [mg/kg] | TBPS shift [6] | ED50 [7] [mg/kg] | Cl - current change [8] | Activity [9]
CC(C)n1c(=O)c2c(-c3cccc(C(F)(F)F)c3)ncn2c2ccccc21 | 188 |  |  |  |  | 0.45 | > 50 | 0.03 | 
CC(C)n1c(=O)c2c(-c3ccc(F)cc3)ncn2c2ccc(Cl)cc21 | 1690 |  |  |  |  | 0.14 | > 50 | 0.03 | 
CC(C)n1c(=O)c2c(-c3ccc(F)cc3)ncn2c2ccc(F)cc21 | 59.4 |  |  |  |  | 0.8 | > 50 |  | 
O=C(N1CCOCC1)N1Cc2c(-c3ccc(F)cc3)ncn2-c2ccc(Cl)cc21 | 15.2 | 0.62 | 11 | > 30 | 27 | 1.05 | 0.76 |  | 
COc1ccc(-c2ncn3c2c(=O)n(C(C)C)c2ccccc23)cc1 | 31.7 |  | > 30 |  | > 30 | 0.75 | 12.5 |  | 
CC1CN(C(=O)N2Cc3c(-c4ccc(F)cc4)ncn3-c3ccccc32)CC(C)N1 (centres undefined) | 5.85 | 0.7 | 4 | > 30 | > 30 | 0.75 | 1.1 |  | 
Cc1cccc2c1n(C(C)C)c(=O)c1c(-c3ccc(F)cc3)ncn12 | 126 |  |  |  |  | 1.83 | 2.6 | 1.7 | 
Cc1ccc(-c2ncn3c2C(C)(C)N(C(=O)N(C)C)c2ccccc2-3)cc1 | 334 |  |  |  |  | 0.71 | > 50 |  | 
CC1CN(C(=O)N2Cc3c(-c4ccc(F)cc4)ncn3-c3cccc(Cl)c32)CC(C)N1C (centres undefined) | 47.4 | 0.8 |  | > 30 |  | 0.62 | 1.8 |  | 
O=C(N1CCOCC1)N1Cc2c(-c3ccc(F)cc3)ncn2-c2cccc(Cl)c21 | 2.97 | 0.86 |  |  |  | 0.44 | 3.7 |  | 
COC(=O)N1Cc2c(-c3ccc(F)cc3)ncn2-c2ccccc21 | 47.2 |  |  |  |  | 0.53 | > 50 |  | 
NC(=O)N1Cc2c(-c3ccc(F)cc3)ncn2-c2ccccc21 | 216 |  |  |  |  | 0.29 | > 50 |  | 
CC1(C)c2c(-c3ccc(F)cc3)ncn2-c2ccccc2N1C(=O)N1CCCC1 | 12.6 |  |  |  |  | 0.6 | > 50 |  | 
COc1cccc(-c2ncn3c2c(=O)n(C(C)C)c2ccccc23)c1 | 207 |  |  |  |  | 0.24 | > 50 | 0.12 | 
CN1C(=O)CN=C(c2ccccc2)c2cc(Cl)ccc21 [DIAZEPAM] |  | 18.2 | 0.54 |  | 0.86 |  | 0.5 |  | 
O=C(c1cccc(F)c1)N1Cc2c(-c3ccc(F)cc3)ncn2-c2ccccc21 | 5.91 | 0.87 |  |  |  | 1.06 | 1.3 |  | 
CC(C)n1c(=O)c2c(-c3ccc(F)cc3)ncn2c2ccccc21 | 115 |  | 14 | > 30 | > 30 | 0.58 | 30 | 0.45 | 1
O=C(N1CCCCC1)N1Cc2c(-c3ccccc3)ncn2-c2ccccc21 | 1.65 | 0.82 | 0.5 | > 30 | > 30 | 0.52 | 4.5 |  | 
Cc1ccc(-c2ncn3c2C(C)(C)N(C(=O)N2CCCC2)c2ccccc2-3)cc1 | 35 |  |  |  |  | 1.05 | 17.7 |  | 
O=C(c1ccccc1F)N1Cc2c(-c3ccc(F)cc3)ncn2-c2ccccc21 | 42.4 |  |  |  |  | 0.84 |  |  | 
COc1ccc(-c2ncn3c2c(=O)n(C(C)C)c2c(C)cccc23)cc1 | 49.7 |  |  |  |  | 0.92 | 3.1 | 1.3 | 
CN(C)C(=O)N1c2ccccc2-n2cnc(-c3ccc(F)cc3)c2C1(C)C | 163 |  |  |  |  | 0.49 | > 50 |  | 
CC1CN(C(=O)N2Cc3c(-c4ccc(F)cc4)ncn3-c3ccc(F)cc32)CC(C)N1 (centres undefined) | 2.49 |  |  | > 30 |  | 0.72 | 0.5 |  | 
Cc1ccc(-c2ncn3c2CN(C(=O)N2CCCC2)c2ccccc2-3)cc1 | 1.54 |  |  |  |  | 1.19 |  |  | 
CC(C)n1c(=O)c2c(-c3ccccc3)ncn2c2ccccc21 | 38.5 |  |  |  |  | 0.31 | > 50 |  | 
